pEC50, pIC50: −log10 of the molar value. Calls of active or inactive are those of the source. The calls are words filed in the database; no cut-off is given here.

For data set [1], the target named is T1, Thymidylate kinase (Homo sapiens) (UniProt P23919).
T1 sequence (whole entry): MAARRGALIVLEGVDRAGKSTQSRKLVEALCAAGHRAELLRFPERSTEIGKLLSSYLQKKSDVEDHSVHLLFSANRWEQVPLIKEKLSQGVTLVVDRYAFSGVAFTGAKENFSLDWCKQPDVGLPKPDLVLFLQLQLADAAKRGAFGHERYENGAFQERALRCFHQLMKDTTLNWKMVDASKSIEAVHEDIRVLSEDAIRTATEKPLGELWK
In words: Inhibition of GST-tagged human TMPK expressed in Escherichia coli BL21 at 2 uM incubated for 10 mins by luciferase-coupled TMPK assay.

Data set [2] concerns the target T1, Thymidylate kinase (Homo sapiens). Nature of the data set: Binding affinity to GST-tagged human TMPK expressed in Escherichia coli BL21 assessed as binding constant for compound to protein 1:1 stoichiometry by ITC analysis. Summed up: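 ITC in PBS pH 7.4 with 50% glycerol at 298 K, stirring at 1000 rpm. Compound (1.228 mM) injected into hTMPK (0.0817 mM): a first 0.5 μL injection, then 2 μL injections at 4-min spacing. Fitted for stoichiometry, association constant, ΔH and ΔS.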

The nature of data set [3]: Cytotoxicity in IL-3-dependent mouse 32D cells expressing Bcr-Abl after 3 days by WST-1 assay. It counts as functional, cell-based. Particulars: 72 h. A general note: Formazan colour is commonly taken as a measure of viable cells.
The target of data set [4] is T1, Thymidylate kinase (Homo sapiens). Nature of the data set: Inhibition of GST-tagged human TMPK expressed in Escherichia coli BL21 incubated for 20 mins by NADH-coupled colorimetric assay. Summed up:
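Purified hTMPK at 25 °C in 100 mM Tris-HCl pH 7.5, 100 mM KCl, 10 mM MgCl2, 500 μM ATP, 250 μM TMP/CMP. Coupling mix: 500 μM phosphoenolpyruvate, 250 μM NADH, pyruvate kinase (4 units) and lactate dehydrogenase (5 units). NADH change read at 340 nm after 20 min.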

The next data set deals with T2, Thymidylate kinase (Homo sapiens, UniProt P23919).
T2 sequence (P23919 whole entry): T1 sequence (whole entry)
Nature of the data set: Inhibition of GST-tagged human TMPK expressed in Escherichia coli BL21 incubated for 10 mins by luciferase-coupled TMPK assay. In outline: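 Purified hTMPK (10 μL of 0.1 μg/μL) and compound (10 μL of 10 μM, diluted from 10 mM DMSO stock) added to 100 mM Tris-HCl pH 7.5, 100 mM KCl, 10 mM MgCl2, 5 μM ATP, 100 μM dTMP. Reaction run 10 min at 25 °C. Remaining ATP read by CellTiter-Glo luminescence. IC50 from triplicate independent experiments.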

Data set [5] is described as follows: Inhibition of tyrosine kinase activity in protein samples from human MDA-MB-231 cells using TK substrate incubated for 30 mins. It counts as cell-based. The following applies: MDA-MB-231, 0.5 h. In outline:
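Tyrosine kinase immunoprecipitated from MB-231 cell protein extracts and suspended in kinase solution with 10 mM 2-mercaptoethanol. Diluted enzyme mixed with compound (from 5 mM aqueous dilution) and ATP on substrate-coated wells, 37 °C, 30 min. Phosphotyrosine detected with anti-phosphotyrosine (PY20)-HRP and HRP substrate, stopped with H2SO4, absorbance read at 450 nm.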

The nature of data set [6]: Cytotoxicity in mouse 32D cells after 3 days by WST-1 assay. It counts as cell-based. Particulars: 72 h, time 3 day.
Data set [7] concerns the target T1, Thymidylate kinase (Homo sapiens). In words: Binding affinity to GST-tagged human TMPK expressed in Escherichia coli BL21 assessed as formation of disulfide bonds with Cys residues incubated for 30 mins at 25 degC in presence of trypsin by LC-MS/MS analysis. In outline: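 hTMPK incubated with compound (20 μL of 10 mM DMSO stock in 1 mL PBS pH 7.4), 25 °C, 30 min. DTNB served as positive control and DMSO as negative control. Excess compound removed by dialysis against water. Digested with trypsin (1:50 w/w), 37 °C, 12 h, without denaturation or DTT reduction. Peptides analysed by nanoLC-ESI-MS/MS.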

The next data set concerns Candida. In words: Inhibition of Candida Cdc8 incubated for 10 mins in presence of [gamma-32P]ATP by 32P-phosphate transfer assay. In outline:
(§1)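 hTMPK (0.2 μg) or Candida Cdc8 (0.02 μg; GST fusion from E. coli BL21, purified similarly). Compound preincubated 10 min, then enzyme added to 0.05 μM [γ-32P]ATP, 50 μM ATP and 50 μM dTMP in 100 mM Tris-HCl, 100 mM KCl, 10 mM MgCl2. Stopped by heating. Products separated by PEI-cellulose TLC (2 M acetic acid/0.5 M LiCl), and 32P-dTDP spots counted by scintillation.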

Data set [8] has as its target T1, Thymidylate kinase (Homo sapiens). Nature of the data set: Inhibition of GST-tagged human TMPK expressed in Escherichia coli BL21 incubated for 10 mins in presence of [gamma-32P]ATP by 32P-phosphate transfer assay. Summed up:
as §1

Data set [9] shares this target. In words: Binding affinity to GST-tagged human TMPK expressed in Escherichia coli BL21 pre-incubated for 30 mins at 25 degC followed by UV irradiation by HRP based Western blot analysis. In outline:
(§2)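 Photoprobe (6.8 μL of 3 mM DMSO stock) and purified hTMPK incubated in 1 mL PBS pH 7.4 with protease inhibitor cocktail, 25 °C, 30 min. Irradiation where applied: 254-nm UV, three 1-min exposures. Samples boiled in SDS sample buffer and run on 12% SDS-PAGE. Transferred to PVDF, probed with streptavidin-HRP, detected by chemiluminescence.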

Data set [10] has the same target. In words: Binding affinity to ATP binding site of GST-tagged human TMPK expressed in Escherichia coli […] assessed as mass shift of labeled peptides in presence of trypsin by LC-MS/MS analysis. In outline:
(§3)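 Purified hTMPK (from GST fusion in E. coli […], thrombin-cleaved) preincubated with biotin-arylazide photoprobe in PBS pH 7.4, 25 °C, 30 min, then irradiated with 254-nm UV light three times for 1 min each. Protein denatured in 6.5 M urea, reduced with DTT and alkylated with iodoacetamide. Digested with trypsin (1:50 w/w) or chymotrypsin (1:100 w/w), 37 °C, 16 h. Peptides analysed by nanoLC-ESI-MS/MS, with or without monomeric avidin enrichment.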

Data set [11] shares this target. In words: Binding affinity to GST-tagged human TMPK expressed in Escherichia coli BL21 pre-incubated for 30 mins at 25 degC followed by absence of irradiation by HRP based Western blot analysis. In outline: as §2
Data set [12] shares this target. Nature of the data set: Binding affinity to ATP binding site of GST-tagged human TMPK expressed in […] assessed as mass shift of labeled peptides in presence of chymotrypsin by LC-MS/MS analysis. In outline: as §3

Consider `CCOC(=O)N1CCN(C(=O)Cn2sc3ccccc3c2=O)CC1`, for which the inhibition in data set [1] is 70%.

Turning to `Cc1cc(C)c2c(=O)n(CC(=O)N3CCNCC3)sc2n1`, the K in data set [2] is 127000 M⁻¹. This compound registered an inhibition in data set [1] of 73.4%.

On to `CCOC(=O)N1CCN(C(=O)COc2nsc3cc(C)cc(C)c23)CC1`, for which the inhibition result in [1] is “inactive”.

As for `CC(C)(C)OC(=O)N1CCN(C(=O)COc2nsc3ncccc23)CC1`, the inhibition entry in data set [1] was “inactive”.

Turning to `O=c1c2ccccc2sn1-c1ccc(F)c(Cl)c1`, in data set [1], the inhibition is less than 2%.

On to `CC(C)(C)OC(=O)N1CCN(C(=O)COc2nsc3ccccc23)CC1`, for which, in [1], the inhibition entry is “inactive”.

Compound `CC(C)(C)OC(=O)N1CCN(C(=O)Cn2sc3ccccc3c2=O)CC1` showed a pEC50 in data set [3] of 6.19. Further, in data set [4], the inhibition entry is “Active”. Besides, the figures for the negative logarithm of the IC50 (pIC50) (on Thymidylate kinase; in [5]) were 6.46 and less than 4.00, respectively. The Activity result in data set [6] is on record as “Non-Toxic”. For the same compound, in data set [1], the inhibition came out at 91.3%.

For the compound `CCOC(=O)N1CCN(C(=O)Cn2sc3nc(C)cc(C)c3c2=O)CC1`, in data set [3], the pEC50 was 6.06. In data set [7], the outcome was inactive. Moreover, the inhibition entry in data set [4] and in [8] was “Active” in each case. Moreover, the negative logarithm of the IC50 (pIC50) was 5.78 at Thymidylate kinase and less than 4.00 in data set [5]. Moreover, the Activity entry in [6] was “Non-Toxic”. Further, the inhibition result with Candida is “inactive”. Besides, the inhibition in data set [1] turned out to be 70%.

In data set [3], `CC(C)(C)OC(=O)N1CCN(C(=O)Cn2sc3ncccc3c2=O)CC1` had a negative logarithm of the EC50 (pEC50) of 5.85. Moreover, in data set [4], the inhibition result was “Active”. Moreover, the figures for the pIC50 (on Thymidylate kinase; in data set [5]) were 6.33 and less than 4.00, respectively. The Activity result in data set [6] is “Non-Toxic”. The inhibition in data set [1] was 91.3%.

As for `[N-]=[N+]=Nc1ccc2c(=O)n(CC(=O)N3CCN(CCOCCOCCOC(=O)CCCC[C@@H]4SC[C@@H]5NC(=O)N[C@@H]54)CC3)sc2c1`, the result in data set [9] was Active. Also, the pIC50 in data set [5] was less than 4.00. Moreover, in data set [1], the inhibition is 86.9%. In addition, the Activity in data set [10] was found to be 648 Da; in data set [12], 422 Da. The result in data set [11] was inactive.

Regarding `O=c1c2ccccc2sn1-c1ccccc1`, in data set [7], the outcome was Active.

In data set [1], `Cc1cc(C)c2c(=O)n(CC(=O)N3CCN(C(=O)OC(C)(C)C)CC3)sc2n1` displayed an inhibition of 76.3%.

For `CCOC(=O)N1CCN(C(=O)CCCn2sc3ccccc3c2=O)CC1`, the inhibition in data set [1] is 7%.

For `O=C(O)c1cc(SSc2ccc([N+](=O)[O-])c(C(=O)O)c2)ccc1[N+](=O)[O-]`, in data set [7], the outcome was Active.

As usually defined, the inhibition is the change of the read-out against control, counted positive when it falls. The term pEC50 denotes the negative decadic logarithm of the EC50, by convention in mol/L. Lower therefore signals a high EC50. Usually pIC50 stands for −log10 of the IC50, conventionally taken in molar units. High values mean a low IC50, low ones a high IC50.
